# Key:
# [1] = molecular target: T1, Methionine aminopeptidase 1 (Saccharomyces cerevisiae S288c, UniProt Q01662); assay: Inhibitory activity against type I methionine aminopeptidase from Saccharomyces cerevisiae
# T1 sequence (Q01662 whole entry): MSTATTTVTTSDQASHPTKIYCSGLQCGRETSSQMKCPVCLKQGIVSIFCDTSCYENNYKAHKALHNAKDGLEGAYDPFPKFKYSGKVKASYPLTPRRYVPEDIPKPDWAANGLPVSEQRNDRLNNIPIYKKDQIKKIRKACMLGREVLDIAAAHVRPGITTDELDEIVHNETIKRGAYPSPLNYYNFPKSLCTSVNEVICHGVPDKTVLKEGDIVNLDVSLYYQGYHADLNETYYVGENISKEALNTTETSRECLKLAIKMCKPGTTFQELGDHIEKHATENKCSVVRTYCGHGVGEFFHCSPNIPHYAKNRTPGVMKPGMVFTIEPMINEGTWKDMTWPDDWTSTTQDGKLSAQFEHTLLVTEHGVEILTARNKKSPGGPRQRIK
# Outline: (§1)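 Co(II)-activated enzyme: preincubated 30 min in 25 mM HEPES pH 7.5, 150 mM KCl, 15 mM methionine, 500 μM CoCl2. Chromogenic assay in 50 mM MOPS pH 7.0 with 1 mM DTNB and 100 μM thiopeptolide Met-S-Gly-Phe-OH. Final enzyme was 150 nM for EcMetAP1 and 330 nM for ScMetAP1. Hydrolysis read at 412 nm for 60 s. IC50 from inhibitor dilutions, […].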
# Escherichia coli [2] = assay: Selectivity of inhibitory activity of Methionine aminopeptidase 1 from Escherichia coli to Methionine aminopeptidase 1 from Saccharomyces cerevisiae
# [3] = molecular target: T2, Methionine aminopeptidase (Escherichia coli K-12, UniProt P0AE18); assay: Inhibitory activity against Methionine aminopeptidase 1 from Escherichia coli; outline: as §1
# T2 sequence (P0AE18 whole entry): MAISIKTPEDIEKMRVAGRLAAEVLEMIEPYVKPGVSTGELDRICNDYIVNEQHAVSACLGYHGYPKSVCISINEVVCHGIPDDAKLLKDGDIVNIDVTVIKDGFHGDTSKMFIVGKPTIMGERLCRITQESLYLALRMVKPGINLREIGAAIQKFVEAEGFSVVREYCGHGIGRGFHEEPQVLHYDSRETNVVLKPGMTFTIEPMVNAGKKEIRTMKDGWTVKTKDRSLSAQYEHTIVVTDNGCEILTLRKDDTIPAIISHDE
# Escherichia coli [4] = assay: Antibacterial activity against enteropathogenic Escherichia coli ATCC 25922 was determined after 24 hr; format: functional; conditions: ATCC 25922, 24 h
# Pseudomonas aeruginosa = assay: Antibacterial activity against Pseudomonas aeruginosa ATCC 27853 was determined after 24 hr; format: functional; conditions: ATCC 27853, 24 h
# Staphylococcus aureus = assay: Antibacterial activity against Staphylococcus aureus ATCC 25923 was determined after 24 hr; format: functional; conditions: ATCC 25923, 24 h
SMILES,IC50 [1] [µM],Ratio (Escherichia coli [2]),IC50 [3] [µM],MIC (Escherichia coli [4]) [µg/mL],MIC (Pseudomonas aeruginosa) [µg/mL],MIC (Staphylococcus aureus) [µg/mL]
O=C(Nc1cccnc1C(=O)Nc1nccs1)c1cccc(F)c1,> 100,< 0.0071,0.71,–,–,–
COc1cccc(C(=O)Oc2cccnc2C(=O)Nc2nccs2)c1[N+](=O)[O-],3.02,0.56,1.7,–,–,–
O=C(Oc1cccnc1C(=O)Nc1nccs1)c1cccc(F)c1,> 100,< 0.0095,0.95,–,–,–
O=C(Cc1ccccc1)Nc1cccnc1C(=O)Nc1nccs1,0.82,0.49,0.4,–,–,–
CCCCCC(=O)Oc1cccnc1C(=O)Nc1nccs1,1.74,0.59,1.02,–,–,–
O=C(Nc1cccnc1C(=O)Nc1nccs1)c1ccccc1F,> 100,< 0.0028,0.28,250,250,15.6
O=C(Nc1cccnc1C(=O)Nc1nccs1)c1ccc(F)cc1,> 100,< 0.0136,1.36,–,–,–
CC(C)(C)OC(=O)Nc1cccnc1C(=O)Nc1nccs1,3.35,0.054,0.18,–,–,–
CCCC[C@@H](N)[C@H](O)C(=O)N[C@@H](C)C(=O)N[C@@H](CC(C)C)C(=O)OC,95.1,–,22.9,–,–,–
CCC(=O)Nc1cccnc1C(=O)Nc1nccs1,0.35,0.74,0.26,–,–,–
O=C(Oc1cccnc1C(=O)Nc1nccs1)c1cccc([N+](=O)[O-])c1,> 100,< 0.006,0.6,–,–,–
CC(C)=CCC(=O)Nc1cccnc1C(=O)Nc1nccs1,0.14,1.71,0.24,–,–,–
O=C(Nc1nccs1)c1ccccn1,7,0.71,5,12.5,250,2
CC(C)COC(=O)Nc1cccnc1C(=O)Nc1nccs1,53.7,0.036,1.92,–,–,–
O=C(Cc1ccccc1)Oc1cccnc1C(=O)Nc1nccs1,0.2,2.7,0.54,–,–,–
CC(C)(C)C(=O)Nc1cccnc1C(=O)Nc1nccs1,0.34,1.59,0.54,–,–,–
O=C(Oc1cccnc1C(=O)Nc1nccs1)c1ccccc1,1.03,1.2,1.22,–,–,–
O=C(Oc1cccnc1C(=O)Nc1nccs1)c1ccc(F)c(Br)c1,3.4,0.74,2.5,–,–,–
CC(=O)Oc1ccccc1C(=O)Oc1cccnc1C(=O)Nc1nccs1,15,0.11,1.6,–,–,–
CCCCCC(=O)Nc1cccnc1C(=O)Nc1nccs1,0.62,0.61,0.38,–,–,–
COc1ccccc1/C=C/C(=O)Oc1cccnc1C(=O)Nc1nccs1,9.9,0.21,2.1,–,–,–
CCC(=O)Oc1cccnc1C(=O)Nc1nccs1,0.38,14,5.4,250,500,125

SMILES,IC50 [1] [µM],Ratio (Escherichia coli [2]),IC50 [3] [µM],MIC (Escherichia coli [4]) [µg/mL],MIC (Pseudomonas aeruginosa) [µg/mL],MIC (Staphylococcus aureus) [µg/mL]
O=C(Nc1nccs1)c1ncccc1NC(=O)C1CCCCC1,> 100,< 0.0087,0.87,–,–,–
O=C(Oc1cccnc1C(=O)Nc1nccs1)c1ccccc1F,16,0.052,0.83,–,–,–
C/C=C(\C)C(=O)Nc1cccnc1C(=O)Nc1nccs1,10.9,0.026,0.28,–,–,–
O=C(Nc1cccnc1C(=O)Nc1nccs1)c1ccccc1,> 100,< 0.0089,0.89,–,–,–
CC(C)=CC(=O)Oc1cccnc1C(=O)Nc1nccs1,0.49,5.3,2.6,–,–,–
O=C(Oc1cccnc1C(=O)Nc1nccs1)c1ccccc1[N+](=O)[O-],> 100,< 0.021,2.1,–,–,–
O=C(Oc1cccnc1C(=O)Nc1nccs1)c1ccccc1I,0.89,1.5,1.3,–,–,–
CC(C)(C)C(=O)Oc1cccnc1C(=O)Nc1nccs1,0.78,0.87,0.68,–,–,–
O=C(Nc1nccs1)c1ncccc1O,4.86,0.38,1.87,–,–,–
O=C(Oc1cccnc1C(=O)Nc1nccs1)c1ccc(F)cc1,62,0.018,1.1,–,–,–
C/C=C(\C)C(=O)Oc1cccnc1C(=O)Nc1nccs1,0.39,11,4.4,–,–,–
CC(C)=CC(=O)Nc1cccnc1C(=O)Nc1nccs1,0.77,0.29,0.22,–,–,–
CC(C)=CCCC(=O)Nc1cccnc1C(=O)Nc1nccs1,0.31,2,0.61,–,–,–
C=C(C)CC(=O)Nc1cccnc1C(=O)Nc1nccs1,4.67,0.032,0.15,–,–,–
O=C(Nc1nccs1)c1ncccc1OC(=O)C1CCCCC1,0.32,7.5,2.39,–,–,–
Nc1cccnc1C(=O)Nc1nccs1,32.8,0.052,1.7,–,–,–
O=CNc1cccnc1C(=O)Nc1nccs1,0.32,1,0.33,125,500,62.5
O=C(Nc1nccs1)c1ncccc1NC(=O)C(F)(F)F,4.92,0.069,0.34,–,–,–
CO[C@@H]1[C@H](OC(=O)/C=C/C=C/C=C/C=C/C(=O)O)CC[C@]2(CO2)[C@H]1[C@@]1(C)O[C@@H]1CC=C(C)C [FUMAGILLIN],> 100,–,> 100,–,–,–
COc1ccccc1C(=O)Oc1cccnc1C(=O)Nc1nccs1,0.55,3.1,1.7,–,–,–
C=CCC(=O)Nc1cccnc1C(=O)Nc1nccs1,0.38,0.34,0.13,125,500,62.5

# Source: ChEMBL document CHEMBL1145806, “Discovery and structural modification of inhibitors of methionine aminopeptidases from Escherichia coli and Saccharomyces cerevisiae” (J Med Chem, 2003)
